Here are results for three compounds from ChEMBL document CHEMBL4138284, “Biomimetic Stereoselective Sulfa-Michael Addition Leads to Platensimycin and Platencin Sulfur Analogues against Methicillin-Resistant Staphylococcus aureus” (J Nat Prod, 2018).

Values after ≈ are worked out from the molar mass of the structure shown.

The subject of the first assay is Staphylococcus aureus. The experiment in a line: Antibacterial activity against methicillin-resistant Staphylococcus aureus isolate 11 incubated overnight by agar dilution method. Type of assay: functional. The method, boiled down:
(§1)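 MIC by agar dilution. Strains were grown overnight in LB broth and diluted, then about 10^4 CFU (2 μL spots) were spotted onto LB agar plates containing test compound at 0.5 to 8 μg mL−1 agar. Plates were incubated overnight at 37 °C and inspected for growth. Clinical MSSA and MRSA isolates came from local hospitals.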
(In agar dilution the substance is mixed into plates at graded concentrations.)
Turning to `C=C1C[C@@]23CCC1C[C@@H]2[C@](C)(CCC(=O)Nc1c(O)ccc(C(=O)O)c1O)C(=O)C[C@@H]3SC(=O)Cc1ccc(F)cc1` (single isomer, unassigned), the MIC – broadly, the least concentration at which growth counts as inhibited – was found to be 4 µg/mL (≈ 6.71 µM).

`CC(=O)NC[C@H]1CN(c2ccc(N3CCOCC3)c(F)c2)C(=O)O1` [LINEZOLID] gave an MIC of 1 µg/mL (≈ 2.96 µM).

Compound `C=C1C[C@@]23C=CC(=O)[C@@](C)(CCC(=O)Nc4c(O)ccc(C(=O)O)c4O)[C@@H]2C[C@@H]1CC3` [PLATENCIN] returned an MIC of 1 µg/mL (≈ 2.35 µM).

Another assay has as its system Staphylococcus aureus. The experiment in a line: Antibacterial activity against methicillin-resistant Staphylococcus aureus isolate 10 incubated overnight by agar dilution method. Type of assay: functional. The method in brief: as §1
In turn, `C=C1C[C@@]23CCC1C[C@@H]2[C@](C)(CCC(=O)Nc1c(O)ccc(C(=O)O)c1O)C(=O)C[C@@H]3SC(=O)Cc1ccc(F)cc1` (single isomer, unassigned) gave an MIC of 1 µg/mL (≈ 1.68 µM).

Turning to `CC(=O)NC[C@H]1CN(c2ccc(N3CCOCC3)c(F)c2)C(=O)O1` [LINEZOLID], the MIC is 1 µg/mL (≈ 2.96 µM).

Turning to `C=C1C[C@@]23C=CC(=O)[C@@](C)(CCC(=O)Nc4c(O)ccc(C(=O)O)c4O)[C@@H]2C[C@@H]1CC3` [PLATENCIN], the MIC was found to be 1 µg/mL (≈ 2.35 µM).

Another assay relates to Staphylococcus aureus. In words: Antibacterial activity against methicillin-resistant Staphylococcus aureus isolate 5 incubated overnight by agar dilution method. In kind it is functional. The method, boiled down: as §1
`C=C1C[C@@]23CCC1C[C@@H]2[C@](C)(CCC(=O)Nc1c(O)ccc(C(=O)O)c1O)C(=O)C[C@@H]3SC(=O)Cc1ccc(F)cc1` (single isomer, unassigned) registered an MIC of 2 µg/mL (≈ 3.36 µM).

For `CC(=O)NC[C@H]1CN(c2ccc(N3CCOCC3)c(F)c2)C(=O)O1` [LINEZOLID], 1 µg/mL (≈ 2.96 µM) was the least that counted as inhibitory (MIC).

Compound `C=C1C[C@@]23C=CC(=O)[C@@](C)(CCC(=O)Nc4c(O)ccc(C(=O)O)c4O)[C@@H]2C[C@@H]1CC3` [PLATENCIN] displayed an MIC of 1 µg/mL (≈ 2.35 µM).

The next assay deals with Staphylococcus aureus. In words: Antibacterial activity against methicillin-resistant Staphylococcus aureus isolate 9 incubated overnight by agar dilution method. In kind it is functional. The method in brief:
as §1
`C=C1C[C@@]23CCC1C[C@@H]2[C@](C)(CCC(=O)Nc1c(O)ccc(C(=O)O)c1O)C(=O)C[C@@H]3SC(=O)Cc1ccc(F)cc1` (single isomer, unassigned): 1 µg/mL (≈ 1.68 µM) was the least that counted as inhibitory (MIC).

Consider `CC(=O)NC[C@H]1CN(c2ccc(N3CCOCC3)c(F)c2)C(=O)O1` [LINEZOLID], for which inhibition of growth (MIC) required 1 µg/mL (≈ 2.96 µM).

Compound `C=C1C[C@@]23C=CC(=O)[C@@](C)(CCC(=O)Nc4c(O)ccc(C(=O)O)c4O)[C@@H]2C[C@@H]1CC3` [PLATENCIN] gave a minimum inhibitory concentration (MIC) of 1 µg/mL (≈ 2.35 µM).

In the next assay the test system is Staphylococcus aureus. The experiment in a line: Antibacterial activity against methicillin-sensitive Staphylococcus aureus isolate 2 incubated overnight by agar dilution method. In kind it is functional. The method, boiled down:
as §1
`C=C1C[C@@]23CCC1C[C@@H]2[C@](C)(CCC(=O)Nc1c(O)ccc(C(=O)O)c1O)C(=O)C[C@@H]3SC(=O)Cc1ccc(F)cc1` (single isomer, unassigned) gave an MIC of 1 µg/mL (≈ 1.68 µM).

`CC(=O)NC[C@H]1CN(c2ccc(N3CCOCC3)c(F)c2)C(=O)O1` [LINEZOLID] came in with an MIC of 1 µg/mL (≈ 2.96 µM).

With `C=C1C[C@@]23C=CC(=O)[C@@](C)(CCC(=O)Nc4c(O)ccc(C(=O)O)c4O)[C@@H]2C[C@@H]1CC3` [PLATENCIN], 1 µg/mL (≈ 2.35 µM) was the least that counted as inhibitory (MIC).

The subject of the next assay is Staphylococcus aureus. In words: Antibacterial activity against methicillin-sensitive Staphylococcus aureus isolate 3 incubated overnight by agar dilution method. In kind it is functional. The method, boiled down: as §1
`C=C1C[C@@]23CCC1C[C@@H]2[C@](C)(CCC(=O)Nc1c(O)ccc(C(=O)O)c1O)C(=O)C[C@@H]3SC(=O)Cc1ccc(F)cc1` (single isomer, unassigned) displayed an MIC of 1 µg/mL (≈ 1.68 µM).

`CC(=O)NC[C@H]1CN(c2ccc(N3CCOCC3)c(F)c2)C(=O)O1` [LINEZOLID] registered an MIC of 1 µg/mL (≈ 2.96 µM).

`C=C1C[C@@]23C=CC(=O)[C@@](C)(CCC(=O)Nc4c(O)ccc(C(=O)O)c4O)[C@@H]2C[C@@H]1CC3` [PLATENCIN] returned an MIC of 1 µg/mL (≈ 2.35 µM).

For another assay, the system named is Staphylococcus aureus. The experiment in a line: Antibacterial activity against Staphylococcus aureus ATCC 29213 incubated overnight by agar dilution method. Type of assay: functional. The method, boiled down: as §1
Compound `C=C1C[C@@]23CCC1C[C@@H]2[C@](C)(CCC(=O)Nc1c(O)ccc(C(=O)O)c1O)C(=O)C[C@@H]3SC(=O)Cc1ccc(F)cc1` (single isomer, unassigned) gave an MIC of 4 µg/mL (≈ 6.71 µM).

As for `CC(=O)NC[C@H]1CN(c2ccc(N3CCOCC3)c(F)c2)C(=O)O1` [LINEZOLID], the MIC was determined as 1 µg/mL (≈ 2.96 µM).

As for `C=C1C[C@@]23C=CC(=O)[C@@](C)(CCC(=O)Nc4c(O)ccc(C(=O)O)c4O)[C@@H]2C[C@@H]1CC3` [PLATENCIN], 1 µg/mL (≈ 2.35 µM) was the least that counted as inhibitory (MIC).

The next assay relates to Staphylococcus aureus. The experiment in a line: Antibacterial activity against methicillin-sensitive Staphylococcus aureus isolate 4 incubated overnight by agar dilution method. Type of assay: functional. The method, boiled down: as §1
As to `C=C1C[C@@]23CCC1C[C@@H]2[C@](C)(CCC(=O)Nc1c(O)ccc(C(=O)O)c1O)C(=O)C[C@@H]3SC(=O)Cc1ccc(F)cc1` (single isomer, unassigned), 0.5 µg/mL (≈ 0.839 µM) was the least that counted as inhibitory (MIC).

Consider `CC(=O)NC[C@H]1CN(c2ccc(N3CCOCC3)c(F)c2)C(=O)O1` [LINEZOLID], for which the MIC is 1 µg/mL (≈ 2.96 µM). This MIC is about 2-fold higher than that of the compound before.

With `C=C1C[C@@]23C=CC(=O)[C@@](C)(CCC(=O)Nc4c(O)ccc(C(=O)O)c4O)[C@@H]2C[C@@H]1CC3` [PLATENCIN], the MIC was 1 µg/mL (≈ 2.35 µM).

A further assay relates to Staphylococcus aureus. The experiment in a line: Antibacterial activity against methicillin-resistant Staphylococcus aureus isolate 7 incubated overnight by agar dilution method. Type of assay: functional. The method in brief:
as §1
`C=C1C[C@@]23CCC1C[C@@H]2[C@](C)(CCC(=O)Nc1c(O)ccc(C(=O)O)c1O)C(=O)C[C@@H]3SC(=O)Cc1ccc(F)cc1` (single isomer, unassigned) returned an MIC of 4 µg/mL (≈ 6.71 µM).

Turning to `CC(=O)NC[C@H]1CN(c2ccc(N3CCOCC3)c(F)c2)C(=O)O1` [LINEZOLID], 1 µg/mL (≈ 2.96 µM) was the least that counted as inhibitory (MIC). Compared with the last compound, the MIC is about 4-fold lower.

The compound `C=C1C[C@@]23C=CC(=O)[C@@](C)(CCC(=O)Nc4c(O)ccc(C(=O)O)c4O)[C@@H]2C[C@@H]1CC3` [PLATENCIN] had an MIC of 1 µg/mL (≈ 2.35 µM).

The next assay concerns Staphylococcus aureus. In words: Antibacterial activity against methicillin-sensitive Staphylococcus aureus isolate 1 incubated overnight by agar dilution method. In kind it is functional. The method in brief:
as §1
For the compound `C=C1C[C@@]23CCC1C[C@@H]2[C@](C)(CCC(=O)Nc1c(O)ccc(C(=O)O)c1O)C(=O)C[C@@H]3SC(=O)Cc1ccc(F)cc1` (single isomer, unassigned), it took 1 µg/mL (≈ 1.68 µM) to inhibit growth (MIC).

For `CC(=O)NC[C@H]1CN(c2ccc(N3CCOCC3)c(F)c2)C(=O)O1` [LINEZOLID], the MIC was determined as 1 µg/mL (≈ 2.96 µM).

`C=C1C[C@@]23C=CC(=O)[C@@](C)(CCC(=O)Nc4c(O)ccc(C(=O)O)c4O)[C@@H]2C[C@@H]1CC3` [PLATENCIN] showed an MIC of 1 µg/mL (≈ 2.35 µM).

The subject of another assay is Staphylococcus aureus. The experiment in a line: Antibacterial activity against methicillin-resistant Staphylococcus aureus isolate 8 incubated overnight by agar dilution method. Type of assay: functional. The method in brief:
as §1
In turn, `C=C1C[C@@]23CCC1C[C@@H]2[C@](C)(CCC(=O)Nc1c(O)ccc(C(=O)O)c1O)C(=O)C[C@@H]3SC(=O)Cc1ccc(F)cc1` (single isomer, unassigned) displayed an MIC of 1 µg/mL (≈ 1.68 µM).

The compound `CC(=O)NC[C@H]1CN(c2ccc(N3CCOCC3)c(F)c2)C(=O)O1` [LINEZOLID] registered an MIC of 1 µg/mL (≈ 2.96 µM).

With `C=C1C[C@@]23C=CC(=O)[C@@](C)(CCC(=O)Nc4c(O)ccc(C(=O)O)c4O)[C@@H]2C[C@@H]1CC3` [PLATENCIN], inhibition of growth (MIC) required 1 µg/mL (≈ 2.35 µM).

In a further assay the test system is Staphylococcus aureus. In words: Antibacterial activity against methicillin-resistant Staphylococcus aureus isolate 6 incubated overnight by agar dilution method. Type of assay: functional. The method in brief: as §1
The compound `C=C1C[C@@]23CCC1C[C@@H]2[C@](C)(CCC(=O)Nc1c(O)ccc(C(=O)O)c1O)C(=O)C[C@@H]3SC(=O)Cc1ccc(F)cc1` (single isomer, unassigned) displayed an MIC of 2 µg/mL (≈ 3.36 µM).

For the compound `CC(=O)NC[C@H]1CN(c2ccc(N3CCOCC3)c(F)c2)C(=O)O1` [LINEZOLID], 1 µg/mL (≈ 2.96 µM) was the least that counted as inhibitory (MIC). Against the preceding compound, the MIC is about 2-fold lower.

Compound `C=C1C[C@@]23C=CC(=O)[C@@](C)(CCC(=O)Nc4c(O)ccc(C(=O)O)c4O)[C@@H]2C[C@@H]1CC3` [PLATENCIN] registered an MIC of 1 µg/mL (≈ 2.35 µM).
